Laboratory results published in ChEMBL document CHEMBL4811254, “Beyond Basicity: Discovery of Nonbasic DENV-2 Protease Inhibitors with Potent Activity in Cell Culture” (J Med Chem, 2021).
Activity calls are given as the source filed them.

Columns and labels:
[1] = molecular target: Genome polyprotein (dengue virus type 2) (UniProt P29990); test: Inhibition of NS2B-NS3 protease in DENV2proHeLa system assessed as inhibition of luciferase signal at 12.5 uM incubated for 24 hrs by luciferase reporter gene assay; format: cell-based; conditions: HeLa
Outline: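 Stable DENV2proHeLa cells seeded at 2 × 10⁴/well and dosed immediately, then incubated 24 h at 37 °C. Cells lysed 15 min at room temperature. Luciferase read with coelenterazine (2.75 μM in PBS) injection, luminescence 5 s. Triplicates; percent inhibition calculated relative to untreated control; background from cell-free wells.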

Genome polyprotein [2] = molecular target: T1, Genome polyprotein (dengue virus type 2, UniProt P29990); test: Inhibition of NS2B-NS3 protease in DENV2proHeLa system assessed as inhibition of luciferase signal incubated for 24 hrs by luciferase reporter gene assay; format: cell-based, HeLa
Outline: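 HeLa cells stably carrying the reporter system, 2 × 10⁴ per well, given inhibitor at seeding and held 24 h at 37 °C. Cells lysed 15 min at room temperature. Luciferase read for 5 s after injecting coelenterazine (2.75 μM in PBS). Triplicate wells per concentration; percent inhibition taken against untreated cells. EC50/EC90 from 4-parameter dose-response fit, background from cell-free wells subtracted.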

[3] = Cytotoxicity against human HeLa cells assessed as reduction in cell viability incubated for 24 hrs by CellTiter-Blue assay; format: cell-based
Outline: (§1)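 Viability by CellTiter-Blue in HeLa or Huh-7 cells exposed to compound dilutions. Plates run in parallel with the reporter assay (HeLa) or the virus titer assay (Huh-7).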

[4] = molecular target: Prothrombin (Homo sapiens) (UniProt P00734); test: Inhibition of thrombin in human plasma using Boc-Val-Pro-Arg-AMC as substrate at 25 uM preincubated with enzyme for 15 mins followed by substrate addition and measured for 15 mins by fluorimetric assay; format: cell-free; conditions: time 30.0 min
Trypsin (Homo sapiens) = Trypsin (Homo sapiens) (UniProt P07477+P07478+P35030); test: Inhibition of trypsin (unknown origin) using Boc-Val-Pro-Arg-AMC as substrate at 50 uM preincubated with enzyme for 15 mins followed by substrate addition and measured for 15 mins by fluorimetric assay; format: protein assay; conditions: time 30.0 min
[5] = molecular target: Genome polyprotein (dengue virus type 2) (UniProt P29990); test: Inhibition of DENV2 NS2B-NS3 protease expressed in Escherichia coli BL21 lambda(DE3) using FRET substrate preincubated with enzyme for 15 mins in presence of detergent CHAPS followed by substrate addition for 15 mins by fluorescence based analysis; conditions: time 30.0 min
dengue virus type 2 [6] = test: (§2) Antiviral activity against DENV2 infected in human Huh7 cells assessed as reduction in virus titer in cell supernatant by measuring inhibition of plaque formation using VeroE6 cells at 12.5 uM preincubated with viral infected Huh7 cells for 48 hrs and measured following infection of VeroE6 cells with supernatants for 7 days by plaque assay based crystal violet staining analysis; format: functional; conditions: Huh-7, 216 h, time 9 day
Outline: (§3)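 Huh-7 cells seeded at 1 × 10⁴/well and incubated overnight. Infected with DENV-2 at MOI 1 for 2 h, then medium changed and compound added. […] Pooled supernatants titred by plaque assay on VeroE6 cells: 10⁻¹ to 10⁻⁶ dilutions, 1 h infection, 7 days, formaldehyde fix, crystal violet.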

Huh-7 = test: Cytotoxicity against human Huh-7 cells assessed as reduction in cell viability at 12.5 uM incubated for 48 hrs by CellTiter-Blue assay; format: cell-based; conditions: huh-7, 48 h; outline: as §1
[7] = Passive membrane permeability of the compound in phosphate buffered saline assessed as concentration of the compound in acceptor plate at 200 uM incubated for 5 hrs by PAMPA assay based HPLC analysis; format: ADME
Outline: (§4)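 Precoated trilayer PAMPA, 5 h incubation. Acceptor and donor concentrations measured after 5 h. Permeability and mass retention calculated by a literature method.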

[8] = Passive membrane permeability of the compound in phosphate buffered saline assessed as concentration of the compound in donor plate at 200 uM incubated for 5 hrs by PAMPA assay based HPLC analysis; format: ADME; outline: as §4
[9] = Passive membrane permeability of the compound in phosphate buffered saline at 200 uM incubated for 5 hrs by PAMPA assay based HPLC analysis; format: ADME; conditions: PAMPA, read-out: permeability; outline: as §4
[10] = Passive membrane permeability of the compound in phosphate buffered saline assessed as mass retention of the compound at 200 uM incubated for 5 hrs by PAMPA assay based HPLC analysis; format: ADME; outline: as §4
[11] = molecular target: Genome polyprotein (West Nile virus) (UniProt P06935); test: Inhibition of WNV NS2B-NS3 protease expressed in Escherichia coli BL21 lambda(DE3) using FRET substrate preincubated with enzyme for 15 mins in presence of detergent CHAPS followed by substrate addition for 15 mins by fluorescence based analysis; conditions: time 30.0 min
Chain of Genome polyprotein (West Nile virus) (P06935 whole entry): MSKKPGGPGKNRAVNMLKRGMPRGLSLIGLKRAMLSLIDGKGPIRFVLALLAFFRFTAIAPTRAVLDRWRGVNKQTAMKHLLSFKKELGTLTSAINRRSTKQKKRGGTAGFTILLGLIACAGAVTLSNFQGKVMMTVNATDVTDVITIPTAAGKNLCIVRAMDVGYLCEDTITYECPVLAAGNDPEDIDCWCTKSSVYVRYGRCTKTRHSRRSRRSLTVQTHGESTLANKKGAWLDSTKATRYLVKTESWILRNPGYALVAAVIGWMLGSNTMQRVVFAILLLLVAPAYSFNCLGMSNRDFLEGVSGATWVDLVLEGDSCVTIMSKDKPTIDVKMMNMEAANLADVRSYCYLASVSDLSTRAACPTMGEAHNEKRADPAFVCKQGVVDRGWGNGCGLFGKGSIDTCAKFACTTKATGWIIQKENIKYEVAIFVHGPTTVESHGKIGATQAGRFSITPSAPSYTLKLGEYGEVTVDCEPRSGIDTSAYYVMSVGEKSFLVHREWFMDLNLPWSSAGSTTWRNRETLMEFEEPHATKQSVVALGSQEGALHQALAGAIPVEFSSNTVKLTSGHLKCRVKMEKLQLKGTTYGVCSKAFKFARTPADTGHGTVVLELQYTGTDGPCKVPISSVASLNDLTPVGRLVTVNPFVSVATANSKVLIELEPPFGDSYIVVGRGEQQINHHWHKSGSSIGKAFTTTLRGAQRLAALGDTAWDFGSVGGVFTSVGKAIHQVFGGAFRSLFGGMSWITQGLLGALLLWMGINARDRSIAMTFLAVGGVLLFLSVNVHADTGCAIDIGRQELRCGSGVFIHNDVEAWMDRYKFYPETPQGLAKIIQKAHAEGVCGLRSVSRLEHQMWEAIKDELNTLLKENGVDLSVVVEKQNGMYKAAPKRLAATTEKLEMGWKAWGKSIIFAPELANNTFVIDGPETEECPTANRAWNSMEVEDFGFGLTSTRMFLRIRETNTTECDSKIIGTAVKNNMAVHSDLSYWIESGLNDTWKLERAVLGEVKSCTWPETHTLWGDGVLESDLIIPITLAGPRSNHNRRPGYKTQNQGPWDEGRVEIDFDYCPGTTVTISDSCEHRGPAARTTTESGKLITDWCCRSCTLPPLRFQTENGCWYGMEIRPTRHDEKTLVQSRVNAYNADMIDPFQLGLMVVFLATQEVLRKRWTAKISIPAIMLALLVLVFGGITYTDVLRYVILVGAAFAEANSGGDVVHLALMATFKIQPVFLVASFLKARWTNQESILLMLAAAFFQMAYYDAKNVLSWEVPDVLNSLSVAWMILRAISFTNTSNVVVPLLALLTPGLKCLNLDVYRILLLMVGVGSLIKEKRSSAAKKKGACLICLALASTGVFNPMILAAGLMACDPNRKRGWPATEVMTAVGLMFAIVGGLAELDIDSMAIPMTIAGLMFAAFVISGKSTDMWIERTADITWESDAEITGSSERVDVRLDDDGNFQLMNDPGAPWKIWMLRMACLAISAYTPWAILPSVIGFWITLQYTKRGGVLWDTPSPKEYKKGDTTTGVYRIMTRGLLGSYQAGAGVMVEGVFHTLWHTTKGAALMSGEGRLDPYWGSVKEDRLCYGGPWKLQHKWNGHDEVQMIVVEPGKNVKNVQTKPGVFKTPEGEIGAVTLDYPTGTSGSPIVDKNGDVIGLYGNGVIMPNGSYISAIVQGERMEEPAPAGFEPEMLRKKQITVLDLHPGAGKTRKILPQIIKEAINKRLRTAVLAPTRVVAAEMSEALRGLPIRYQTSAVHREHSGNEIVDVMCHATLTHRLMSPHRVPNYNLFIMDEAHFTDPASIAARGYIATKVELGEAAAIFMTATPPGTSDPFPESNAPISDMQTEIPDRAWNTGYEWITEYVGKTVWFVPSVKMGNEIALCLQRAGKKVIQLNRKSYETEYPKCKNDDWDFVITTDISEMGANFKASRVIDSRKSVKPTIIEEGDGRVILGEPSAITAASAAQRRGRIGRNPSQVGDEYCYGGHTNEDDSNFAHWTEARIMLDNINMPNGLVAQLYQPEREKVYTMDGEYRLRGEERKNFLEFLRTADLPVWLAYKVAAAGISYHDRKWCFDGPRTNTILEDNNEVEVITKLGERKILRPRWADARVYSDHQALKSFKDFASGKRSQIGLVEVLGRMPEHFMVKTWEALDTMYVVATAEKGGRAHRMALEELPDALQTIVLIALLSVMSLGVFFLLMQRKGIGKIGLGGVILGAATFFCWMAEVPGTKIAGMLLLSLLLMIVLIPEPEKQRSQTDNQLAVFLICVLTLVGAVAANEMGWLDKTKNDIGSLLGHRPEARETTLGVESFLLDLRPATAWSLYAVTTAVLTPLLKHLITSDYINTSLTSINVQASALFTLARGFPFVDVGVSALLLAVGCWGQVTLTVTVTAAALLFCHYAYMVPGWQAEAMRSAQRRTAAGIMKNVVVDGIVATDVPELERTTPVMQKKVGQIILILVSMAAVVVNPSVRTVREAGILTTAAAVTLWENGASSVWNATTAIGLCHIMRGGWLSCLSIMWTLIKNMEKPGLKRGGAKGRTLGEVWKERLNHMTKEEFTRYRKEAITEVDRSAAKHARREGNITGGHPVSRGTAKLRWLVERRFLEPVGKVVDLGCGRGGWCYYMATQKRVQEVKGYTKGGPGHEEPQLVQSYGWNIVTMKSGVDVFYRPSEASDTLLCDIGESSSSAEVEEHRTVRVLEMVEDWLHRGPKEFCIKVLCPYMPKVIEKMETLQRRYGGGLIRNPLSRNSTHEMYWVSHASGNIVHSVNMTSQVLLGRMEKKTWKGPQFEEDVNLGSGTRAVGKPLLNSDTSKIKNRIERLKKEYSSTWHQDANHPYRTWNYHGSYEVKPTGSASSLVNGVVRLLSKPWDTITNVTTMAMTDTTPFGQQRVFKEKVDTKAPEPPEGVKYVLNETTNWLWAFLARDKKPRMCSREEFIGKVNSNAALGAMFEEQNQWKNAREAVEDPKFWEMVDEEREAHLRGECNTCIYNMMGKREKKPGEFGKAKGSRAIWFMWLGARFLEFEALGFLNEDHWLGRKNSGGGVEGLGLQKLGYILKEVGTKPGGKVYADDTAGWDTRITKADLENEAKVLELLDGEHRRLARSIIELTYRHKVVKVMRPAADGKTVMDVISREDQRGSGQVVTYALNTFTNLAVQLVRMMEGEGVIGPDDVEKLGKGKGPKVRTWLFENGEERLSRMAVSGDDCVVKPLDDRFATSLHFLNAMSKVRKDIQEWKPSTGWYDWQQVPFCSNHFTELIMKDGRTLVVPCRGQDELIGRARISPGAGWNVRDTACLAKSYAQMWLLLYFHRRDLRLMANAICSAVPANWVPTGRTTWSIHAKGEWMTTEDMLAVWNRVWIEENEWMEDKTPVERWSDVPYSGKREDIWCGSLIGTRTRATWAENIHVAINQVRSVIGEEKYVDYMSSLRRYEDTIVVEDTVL

Genome polyprotein [12] = molecular target: T1, Genome polyprotein; test: Competitive inhibition of DENV2 NS2B-NS3 protease expressed in Escherichia coli BL21 lambda(DE3) using FRET substrate preincubated with enzyme for 15 mins followed by varying concentrations of substrate addition for 15 mins by Cheng-Prusoff plot analysis
dengue virus type 2 [13] = test: as §2, with “cells” for “cells at 12.5 uM”; format: functional, organism-based, Huh-7; conditions: for EC50: Huh-7; for EC90: Huh-7, 216 h, time 9 day; outline: as §3
[14] = Stability of the compound assessed as bovine pancreas trypsin-mediated parent compound depletion at 0.1 mg/ml incubated for 120 mins by HPLC analysis; format: ADME, Bos taurus; conditions: cattle, bovine pancreas trypsin, read-out: Drug degradation
Outline: (§5)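 Compound incubated with α-chymotrypsin or bovine trypsin in buffer for 120 min at 37 °C; parent compound depletion monitored.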

[15] = Stability of the compound assessed as bovine pancreas alphachymotrypsin-mediated parent compound depletion by measuring parent compound remaining at 0.1 mg/ml incubated for 120 mins by HPLC analysis; format: ADME, Bos taurus; conditions: cattle, bovine pancreas alpha-chymotrypsin, read-out: Stabilty; outline: as §5
[16] = molecular target: Genome polyprotein (dengue virus type 2) (UniProt P29990); test: Binding affinity to DENV2 NS2B-NS3 protease expressed in Escherichia coli BL21 lambda(DE3) assessed as quenching of fluorescence of tryptophan residue of the enzyme incubated for 1 hr by tryptophan fluorescence quenching assay; conditions: dose 10-50 µM
Outline: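 Compound added to isolated DENV-2 protease; tryptophan fluorescence quenching monitored across concentrations. Aprotinin added as active-site competitor to test displacement.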

[17] = molecular target: Genome polyprotein (dengue virus type 2) (UniProt P29990); test: Binding affinity to DENV2 NS2B-NS3 protease expressed in Escherichia coli BL21 lambda(DE3) assessed as quenching of fluorescence of tryptophan residue of the enzyme at 50 uM incubated for 1 hr in presence of aprotinin by tryptophan fluorescence quenching assay

SMILES	inhibition [1]	EC50 (Genome polyprotein [2])	CC50 at 24 h [3]	inhibition [4]	inhibition (Trypsin (Homo sapiens))	inhibition [5]	inhibition at 12.5 µM (dengue virus type 2 [6])	Activity (Huh-7)	Activity [7]	Activity [8]	Papp at 5 h, 200 µM [9]	Activity [10]	inhibition [11]	Ki (Genome polyprotein [12])	EC50 (dengue virus type 2 [13])	EC90 (dengue virus type 2 [13])	metabolised at 2 h, 0.1 mg/ml [14]	remaining at 2 h, 0.1 mg/ml [15]	Activity [16]	Activity [17]
NC(=O)c1ccc(CNC(=O)[C@@H](NC(=O)c2ccc(Oc3ccccc3)cc2)c2ccc(OCc3ccccc3)cc2)cc1	82%	1 µM	18 µM	inactive	inactive	Active	90%	61.4%	3 µM	180 µM	0.61 ×10⁻⁶ cm/s	8.9%	–	–	–	–	–	–	–	–
NC(=O)N1c2ccccc2C=Cc2ccccc21 [CARBAMAZEPINE]	–	–	–	–	–	–	–	–	42 µM	187 µM	8.9 ×10⁻⁶ cm/s	-7.6%	–	–	–	–	–	–	–	–
CCCCCC(=O)N[C@H](C(=O)NCc1ccc(C(N)=O)cc1)c1ccc(OCc2c(Cl)cccc2Cl)cc1	71%	8.3 µM	> 50 µM	inactive	inactive	Active	–	–	–	–	–	–	Active	–	–	–	–	–	–	–
CCCCCCCC(=O)N[C@H](C(=O)NCc1ccc(C(N)=O)cc1)c1ccc(OCc2ccccc2)cc1	56%	–	> 50 µM	inactive	inactive	–	–	–	–	–	–	–	Active	–	–	–	–	–	–	–
Cn1c(=O)c2c(ncn2C)n(C)c1=O [CAFFEINE]	–	–	–	–	–	–	–	–	33 µM	173 µM	7.3 ×10⁻⁶ cm/s	2.4%	–	–	–	–	–	–	–	–
NC(=O)c1cccc(NC(=O)[C@@H](NC(=O)c2ccc(C(=O)c3ccccc3)cc2)c2ccc(OCc3ccccc3)cc2)c1	76%	0.39 µM	> 100 µM	inactive	inactive	Active	100%	< 20%	8.6 µM	178 µM	1.8 ×10⁻⁶ cm/s	8.1%	–	3.5 µM	1.1 µM	4.6 µM	25%	70%	–	–
COc1ccccc1Oc1ccc(C(=O)N[C@H](C(=O)Nc2cccc(C(N)=O)c2)c2ccc(OCc3ccccc3)cc2)cc1	77%	2.2 µM	> 100 µM	inactive	inactive	Active	–	–	–	–	–	–	Active	–	–	–	–	–	–	–
N#Cc1ccc(Oc2ccc(C(=O)N[C@H](C(=O)Nc3cccc(C(N)=O)c3)c3ccc(OCc4ccccc4)cc3)cc2)cc1	79%	1 µM	> 100 µM	inactive	inactive	Active	88%	< 20%	4.5 µM	177 µM	1 ×10⁻⁶ cm/s	9.9%	Active	–	0.66 µM	8 µM	–	–	–	–
NC(=O)c1cccc(NC(=O)[C@@H](NC(=O)c2ccc(-c3ccco3)cc2)c2ccc(OCc3ccccc3)cc2)c1	76%	1.7 µM	> 50 µM	inactive	inactive	–	59%	< 20%	2.1 µM	169 µM	0.45 ×10⁻⁶ cm/s	15%	–	–	–	–	–	–	Active	inactive
